# Assay results from ChEMBL document CHEMBL1921766, “Orally active zwitterionic factor Xa inhibitors with long duration of action” (Bioorg Med Chem Lett, 2011).
# Experiment: Solubility of the compound in Japanese pharmacopoeia first fluid at pH 1.2 at 10 mM after 12 hrs
# Format: physicochemical
# Conditions: not given
# In short: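 Solubility measured in Japanese Pharmacopoeia First Fluid, pH 1.2.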
row,"solubility at 12 h, 10000 µM [µg/mL]",SMILES
1,430,CN1CCc2nc(C(=O)Nc3cc(C(=O)O)ccc3CCC(=O)Nc3ccc(Cl)cc3)sc2C1
2,250,CN1CCc2nc(C(=O)Nc3cc(C(=O)O)ccc3CCC(=O)Nc3ccc(Cl)cn3)sc2C1
3,810,CC(C)N1CCc2nc(C(=O)Nc3cc(C(=O)O)ccc3CCC(=O)Nc3ccc(Cl)cn3)sc2C1
4,980,CC(C)N1CCc2nc(C(=O)Nc3cc(C(=O)O)ccc3CCC(=O)Nc3ccc(F)cc3)sc2C1
5,810,COc1cc(C(=O)O)cc(NC(=O)c2nc3c(s2)CN(C(C)C)CC3)c1CCC(=O)Nc1ccc(Cl)cc1

# Further lines, the compound ahead of its results:
row,SMILES,"solubility at 12 h, 10000 µM [µg/mL]"
1,CC(C)N1CCc2nc(C(=O)Nc3c(CCC(=O)Nc4ccc(Cl)cc4)cccc3C(=O)O)sc2C1,1000
2,CC(C)N1CCc2nc(C(=O)Nc3cc(C(=O)O)ccc3CCC(=O)Nc3ccc(Cl)cc3)sc2C1,490
3,CC(C)N1CCc2nc(C(=O)Nc3cc(C(=O)O)cc(F)c3CCC(=O)Nc3ccc(Cl)cc3)sc2C1,970
4,CC(C)N1CCc2nc(C(=O)Nc3cc(C(=O)O)cc(Cl)c3CCC(=O)Nc3ccc(Cl)cc3)sc2C1,450
5,CC(C)N1CCc2nc(C(=O)Nc3cc(C(=O)O)cc(C(F)(F)F)c3CCC(=O)Nc3ccc(Cl)cc3)sc2C1,700
6,CCOc1cc(C(=O)O)cc(NC(=O)c2nc3c(s2)CN(C(C)C)CC3)c1CCC(=O)Nc1ccc(Cl)cc1,370
7,CC(C)Oc1cc(C(=O)O)cc(NC(=O)c2nc3c(s2)CN(C(C)C)CC3)c1CCC(=O)Nc1ccc(Cl)cc1,320

# Experiment: Solubility of the compound in Japanese pharmacopoeia second fluid at pH 6.8 at 10 mM after 12 hrs
# Format: physicochemical
# Conditions: not given
# In short: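 Solubility measured in Japanese Pharmacopoeia Second Fluid, pH 6.8.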
row,"solubility at 12 h, 10000 µM [µg/mL]",SMILES
1,24,CN1CCc2nc(C(=O)Nc3cc(C(=O)O)ccc3CCC(=O)Nc3ccc(Cl)cc3)sc2C1
2,210,CN1CCc2nc(C(=O)Nc3cc(C(=O)O)ccc3CCC(=O)Nc3ccc(Cl)cn3)sc2C1
3,86,CC(C)N1CCc2nc(C(=O)Nc3cc(C(=O)O)ccc3CCC(=O)Nc3ccc(Cl)cn3)sc2C1
4,140,CC(C)N1CCc2nc(C(=O)Nc3cc(C(=O)O)ccc3CCC(=O)Nc3ccc(F)cc3)sc2C1
5,39,COc1cc(C(=O)O)cc(NC(=O)c2nc3c(s2)CN(C(C)C)CC3)c1CCC(=O)Nc1ccc(Cl)cc1

# The next lines start with the compound.
row,SMILES,"solubility at 12 h, 10000 µM [µg/mL]"
1,CC(C)N1CCc2nc(C(=O)Nc3c(CCC(=O)Nc4ccc(Cl)cc4)cccc3C(=O)O)sc2C1,830
2,CC(C)N1CCc2nc(C(=O)Nc3cc(C(=O)O)ccc3CCC(=O)Nc3ccc(Cl)cc3)sc2C1,720
3,CC(C)N1CCc2nc(C(=O)Nc3cc(C(=O)O)cc(F)c3CCC(=O)Nc3ccc(Cl)cc3)sc2C1,11
4,CC(C)N1CCc2nc(C(=O)Nc3cc(C(=O)O)cc(Cl)c3CCC(=O)Nc3ccc(Cl)cc3)sc2C1,160
5,CC(C)N1CCc2nc(C(=O)Nc3cc(C(=O)O)cc(C(F)(F)F)c3CCC(=O)Nc3ccc(Cl)cc3)sc2C1,310
6,CCOc1cc(C(=O)O)cc(NC(=O)c2nc3c(s2)CN(C(C)C)CC3)c1CCC(=O)Nc1ccc(Cl)cc1,3
7,CC(C)Oc1cc(C(=O)O)cc(NC(=O)c2nc3c(s2)CN(C(C)C)CC3)c1CCC(=O)Nc1ccc(Cl)cc1,130

# Experiment: Metabolic stability in human liver microsomes at 1 uM after 20 to 30 mins by LC/MS/MS analysis in presence of NADPH
# Format: ADME, Microsome
# Conditions: read-out: Stability
# In short: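 Metabolic stability read as percent remaining after incubation with human liver microsomes in vitro.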
row,remaining at 1 µM [%],SMILES
1,53,CN1CCc2nc(C(=O)Nc3ccccc3CNC(=O)c3ccc(Cl)s3)sc2C1
2,95,CN1CCc2nc(C(=O)Nc3cc(C(=O)O)ccc3CCC(=O)Nc3ccc(Cl)cc3)sc2C1
3,92,CN1CCc2nc(C(=O)Nc3cc(C(=O)O)ccc3CCC(=O)Nc3ccc(Cl)cn3)sc2C1
4,100,CC(C)N1CCc2nc(C(=O)Nc3cc(C(=O)O)ccc3CCC(=O)Nc3ccc(Cl)cn3)sc2C1
5,94,CC(C)N1CCc2nc(C(=O)Nc3cc(C(=O)O)ccc3CCC(=O)Nc3ccc(F)cc3)sc2C1
6,87,COc1cc(C(=O)O)cc(NC(=O)c2nc3c(s2)CN(C(C)C)CC3)c1CCC(=O)Nc1ccc(Cl)cc1

# More lines, now with the values behind:
row,SMILES,remaining at 1 µM [%]
1,CC(C)N1CCc2nc(C(=O)Nc3c(CCC(=O)Nc4ccc(Cl)cc4)cccc3C(=O)O)sc2C1,100
2,CC(C)N1CCc2nc(C(=O)Nc3cc(C(=O)O)ccc3CCC(=O)Nc3ccc(Cl)cc3)sc2C1,100
3,CC(C)N1CCc2nc(C(=O)Nc3cc(C(=O)O)cc(F)c3CCC(=O)Nc3ccc(Cl)cc3)sc2C1,100
4,CC(C)N1CCc2nc(C(=O)Nc3cc(C(=O)O)cc(Cl)c3CCC(=O)Nc3ccc(Cl)cc3)sc2C1,93
5,CC(C)N1CCc2nc(C(=O)Nc3cc(C(=O)O)cc(C(F)(F)F)c3CCC(=O)Nc3ccc(Cl)cc3)sc2C1,77
6,CCOc1cc(C(=O)O)cc(NC(=O)c2nc3c(s2)CN(C(C)C)CC3)c1CCC(=O)Nc1ccc(Cl)cc1,93
7,CC(C)Oc1cc(C(=O)O)cc(NC(=O)c2nc3c(s2)CN(C(C)C)CC3)c1CCC(=O)Nc1ccc(Cl)cc1,86

# Experiment: AUC in monkey serum at 1 mg/kg, po by LC-MS/MS analysis
# Format: ADME, organism-based, Macaca mulatta
# Design: dose 1 mg/kg, route oral
# Conditions: rhesus monkey
# In short: (§1)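 Oral dosing of fasting monkeys (two animals) at 1.0 mg/kg, given as HCl salts. Plasma was sampled at 0.5, 1, 2, 4, 8 and 24 h for ex vivo anti-fXa inhibition (%) and for drug concentration. AUC, Cmax, C24 h and the Cmax/C24 h ratio were taken from the plasma concentrations.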
row,AUC [ng·h/mL],SMILES
1,346,CN1CCc2nc(C(=O)Nc3ccccc3CNC(=O)c3ccc(Cl)s3)sc2C1.Cl
2,285,CN1CCc2nc(C(=O)Nc3c(CNC(=O)c4ccc(Cl)s4)cccc3C(N)=O)sc2C1.Cl
3,785,CC(C)N1CCc2nc(C(=O)Nc3cc(C(=O)O)ccc3CCC(=O)Nc3ccc(Cl)cn3)sc2C1.Cl
4,724,CC(C)N1CCc2nc(C(=O)Nc3cc(C(=O)O)cc(Cl)c3CCC(=O)Nc3ccc(Cl)cc3)sc2C1.Cl

# Continued, compound first:
row,SMILES,AUC [ng·h/mL]
1,CN1CCc2nc(C(=O)Nc3cc(C(=O)O)ccc3CNC(=O)c3ccc(Cl)s3)sc2C1.Cl,247
2,CC(C)N1CCc2nc(C(=O)Nc3c(CNC(=O)c4ccc(Cl)s4)cccc3C(=O)O)sc2C1.Cl,221
3,CC(C)N1CCc2nc(C(=O)Nc3cc(C(=O)O)ccc3CNC(=O)c3ccc(Cl)s3)sc2C1.Cl,605
4,CC(C)N1CCc2nc(C(=O)Nc3cc(C(=O)O)ccc3CCC(=O)Nc3ccc(Cl)cc3)sc2C1.Cl,1370
5,CC(C)N1CCc2nc(C(=O)Nc3cc(C(=O)O)cc(F)c3CCC(=O)Nc3ccc(Cl)cc3)sc2C1.Cl,448

# Experiment: Cmax in monkey serum at 1 mg/kg, po by LC-MS/MS analysis
# Format: ADME, organism-based, Macaca mulatta
# Design: dose 1 mg/kg, route oral
# Conditions: rhesus monkey
# In short: as §1
row,Cmax [ng/mL],SMILES
1,95.9,CN1CCc2nc(C(=O)Nc3ccccc3CNC(=O)c3ccc(Cl)s3)sc2C1.Cl
2,109,CN1CCc2nc(C(=O)Nc3c(CNC(=O)c4ccc(Cl)s4)cccc3C(N)=O)sc2C1.Cl
3,98,CC(C)N1CCc2nc(C(=O)Nc3cc(C(=O)O)ccc3CCC(=O)Nc3ccc(Cl)cn3)sc2C1.Cl
4,67,CC(C)N1CCc2nc(C(=O)Nc3cc(C(=O)O)cc(Cl)c3CCC(=O)Nc3ccc(Cl)cc3)sc2C1.Cl

# The next lines start with the compound.
row,SMILES,Cmax [ng/mL]
1,CN1CCc2nc(C(=O)Nc3cc(C(=O)O)ccc3CNC(=O)c3ccc(Cl)s3)sc2C1.Cl,25.8
2,CC(C)N1CCc2nc(C(=O)Nc3c(CNC(=O)c4ccc(Cl)s4)cccc3C(=O)O)sc2C1.Cl,50.5
3,CC(C)N1CCc2nc(C(=O)Nc3cc(C(=O)O)ccc3CNC(=O)c3ccc(Cl)s3)sc2C1.Cl,67.1
4,CC(C)N1CCc2nc(C(=O)Nc3cc(C(=O)O)ccc3CCC(=O)Nc3ccc(Cl)cc3)sc2C1.Cl,87
5,CC(C)N1CCc2nc(C(=O)Nc3cc(C(=O)O)cc(F)c3CCC(=O)Nc3ccc(Cl)cc3)sc2C1.Cl,32

# Experiment: Drug level in monkey serum at 1 mg/kg, po at 24 hrs by LC-MS/MS analysis
# Format: ADME, organism-based, Macaca mulatta
# Design: dose 1 mg/kg, route oral
# Conditions: rhesus monkey, read-out: Drug uptake
# In short: as §1
row,concentration at 24 h [ng/mL],SMILES
1,0.6,CN1CCc2nc(C(=O)Nc3ccccc3CNC(=O)c3ccc(Cl)s3)sc2C1.Cl
2,9.5,CC(C)N1CCc2nc(C(=O)Nc3cc(C(=O)O)ccc3CCC(=O)Nc3ccc(Cl)cn3)sc2C1.Cl
3,17,CC(C)N1CCc2nc(C(=O)Nc3cc(C(=O)O)cc(Cl)c3CCC(=O)Nc3ccc(Cl)cc3)sc2C1.Cl

# Continued, compound first:
row,SMILES,concentration at 24 h [ng/mL]
1,CN1CCc2nc(C(=O)Nc3cc(C(=O)O)ccc3CNC(=O)c3ccc(Cl)s3)sc2C1.Cl,4
2,CC(C)N1CCc2nc(C(=O)Nc3c(CNC(=O)c4ccc(Cl)s4)cccc3C(=O)O)sc2C1.Cl,2
3,CC(C)N1CCc2nc(C(=O)Nc3cc(C(=O)O)ccc3CNC(=O)c3ccc(Cl)s3)sc2C1.Cl,7.1
4,CC(C)N1CCc2nc(C(=O)Nc3cc(C(=O)O)ccc3CCC(=O)Nc3ccc(Cl)cc3)sc2C1.Cl,26
5,CC(C)N1CCc2nc(C(=O)Nc3cc(C(=O)O)cc(F)c3CCC(=O)Nc3ccc(Cl)cc3)sc2C1.Cl,6.1

# Experiment: 1-Octanol-phosphate buffered saline distribution coefficient, log D of the compound at pH 7.4 after 30 mins by shake flask method
# Format: physicochemical
# Conditions: not given
# In short: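 Log D measured as the partition between 1-octanol and phosphate buffered saline, pH 7.4.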
row,logD at 0.5 h,SMILES
1,0.27,CN1CCc2nc(C(=O)Nc3cc(C(=O)O)ccc3CCC(=O)Nc3ccc(Cl)cc3)sc2C1
2,-0.28,CN1CCc2nc(C(=O)Nc3cc(C(=O)O)ccc3CCC(=O)Nc3ccc(Cl)cn3)sc2C1
3,0.23,CC(C)N1CCc2nc(C(=O)Nc3cc(C(=O)O)ccc3CCC(=O)Nc3ccc(Cl)cn3)sc2C1
4,0.27,CC(C)N1CCc2nc(C(=O)Nc3cc(C(=O)O)ccc3CCC(=O)Nc3ccc(F)cc3)sc2C1
5,1.15,COc1cc(C(=O)O)cc(NC(=O)c2nc3c(s2)CN(C(C)C)CC3)c1CCC(=O)Nc1ccc(Cl)cc1

# Continued, compound first:
row,SMILES,logD at 0.5 h
1,CC(C)N1CCc2nc(C(=O)Nc3c(CCC(=O)Nc4ccc(Cl)cc4)cccc3C(=O)O)sc2C1,0.66
2,CC(C)N1CCc2nc(C(=O)Nc3cc(C(=O)O)ccc3CCC(=O)Nc3ccc(Cl)cc3)sc2C1,0.82
3,CC(C)N1CCc2nc(C(=O)Nc3cc(C(=O)O)cc(F)c3CCC(=O)Nc3ccc(Cl)cc3)sc2C1,1.1
4,CC(C)N1CCc2nc(C(=O)Nc3cc(C(=O)O)cc(Cl)c3CCC(=O)Nc3ccc(Cl)cc3)sc2C1,1.61
5,CC(C)N1CCc2nc(C(=O)Nc3cc(C(=O)O)cc(C(F)(F)F)c3CCC(=O)Nc3ccc(Cl)cc3)sc2C1,1.64
6,CCOc1cc(C(=O)O)cc(NC(=O)c2nc3c(s2)CN(C(C)C)CC3)c1CCC(=O)Nc1ccc(Cl)cc1,1.62
7,CC(C)Oc1cc(C(=O)O)cc(NC(=O)c2nc3c(s2)CN(C(C)C)CC3)c1CCC(=O)Nc1ccc(Cl)cc1,1.91

# Experiment: Bioavailability in monkey at 1 mg/kg, iv after 24 hrs by LC-MS/MS analysis
# Format: ADME, organism-based, Macaca mulatta
# Conditions: rhesus monkey, in vivo
row,bioavailability [%],SMILES
1,67,CC(C)N1CCc2nc(C(=O)Nc3cc(C(=O)O)ccc3CCC(=O)Nc3ccc(Cl)cc3)sc2C1
2,52,CC(C)N1CCc2nc(C(=O)Nc3cc(C(=O)O)cc(Cl)c3CCC(=O)Nc3ccc(Cl)cc3)sc2C1
